# Assay outcomes: PubChem, The Scripps Research Institute Molecular Screening Center
# SIAE primary: blocks human sialic acid acetylesterase; Q9HAT2; SIAE FP-Rh probe binding, fluorescence polarization; inhibition, % at 9.66 µM; hit rate 0.69% among 370,000; AID 1053197;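 active means inhibition above a cutoff: mean of compounds within the control limits plus 3 SD of those, cut at about 17% in these data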;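 further: 0% = plate median of compound wells and 100% = probe without SIAE protein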
# rCAG RNA binder: binds r(CAG) RNA repeats | r(CAG) RNA repeat, TO-PRO-1 dye displacement fluorescence | inhibition, % at 3 µM | hit rate 1.3% among 370,000 | AID 651821;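 active means inhibition above the plate cutoff, the mean of all test compounds on that plate plus 3 SD, cut at about 35% in these data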;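 further: 0% = DMSO alone and 100% = 100 µM mitoxantrone as full dye displacement; higher means more dye released from RNA so lower well fluorescence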
# HTRA1 inh: HTRA1 (human) protease inhibition; inhibition, % at 5.96 µM; recombinant HTRA1, FP-rhodamine activity-based probe, fluorescence polarization; hit rate 0.5% among 340,000; AID 504803; Q92743; in the data active means inhibition above about 36%;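 further: 0% = enzyme with DMSO and 100% = wells lacking enzyme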
# PRMT1 inh: blocks human protein arginine methyltransferase 1; recombinant PRMT1, activity-based probe fluorescence polarization; hit rate 1.3% among 370,000; inhibition, % at 2.79 µM;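 active means inhibition above about 21% made by adding two undisclosed values, limit read from the data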
# Target sequence (Q99873 whole entry, looked up): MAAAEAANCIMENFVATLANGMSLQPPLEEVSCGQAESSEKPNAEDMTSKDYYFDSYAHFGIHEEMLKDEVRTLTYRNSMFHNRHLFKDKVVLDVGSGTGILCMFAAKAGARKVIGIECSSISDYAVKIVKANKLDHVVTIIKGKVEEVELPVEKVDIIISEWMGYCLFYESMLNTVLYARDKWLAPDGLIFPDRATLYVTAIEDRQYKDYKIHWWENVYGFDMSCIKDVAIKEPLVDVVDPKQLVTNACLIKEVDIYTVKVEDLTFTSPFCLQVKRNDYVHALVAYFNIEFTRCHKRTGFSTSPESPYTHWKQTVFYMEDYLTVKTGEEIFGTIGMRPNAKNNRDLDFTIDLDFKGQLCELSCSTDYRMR
# mABHD4 FP: inhibits mouse alpha/beta hydrolase domain 4; purified mABHD4, FP-Rh probe fluorescence polarization; inhibition, % at 8.92 µM; hit rate 0.54% among 370,000;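 active means inhibition exceeding the mean over every tested compound plus 3 SD, cut at about 30% in these data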;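 further: 0% = plate median of compound wells and 100% = S159A mutant with DMSO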
#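 Test system: mABHD4 protein; Read-out basis: % inhibition; Incubation: 45 min + 60 min at 25 °C; Repeats: single replicate; Technique: fluorescence polarization with parallel and perpendicular emission, 525/598 nm; Compound: 8.92 µM, single dose; Benchmarks: full inhibition S159A mutant plus DMSO, zero as sample-well median.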
# PRMT1 inh conf: PRMT1 (human) inhibition, FP confirmation | shares compounds with PRMT1 inh | recombinant His-PRMT1, activity-based probe fluorescence polarization | inhibition, % at 2.79 µM | hit rate 42% among 3,300 | AID 687036;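 active means mean inhibition across replicates above the hit cutoff derived for the earlier primary screen, cut at about 22% in these data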
# Numbers without * were called inactive; . = not tested or not shown. Shown are actives, neighbours in structure and some others; about 3.3% of the full set was active somewhere.
SMILES,SIAE primary,rCAG RNA binder,HTRA1 inh,PRMT1 inh,mABHD4 FP,PRMT1 inh conf
CSCCC(c1nc2ccccc2[nH]1)n1c(=O)c(-c2ccco2)nc2ccccc21 (stereo not drawn),-2.9,17.4,.,45.1*,8.3,15.6
COC(=O)[C@@]1(C)[C@H]2C(=O)N(Cc3ccccc3)C(=O)[C@H]2[C@H]2CN=C(SCC(=O)c3ccccc3)N21,11.7,8.4,2.4,79.9*,3.9,58.3*
Cc1ncoc1C(=O)Nc1ncc([N+](=O)[O-])s1,-16.0,5.8,0.8,39.1*,3.7,1.8
Oc1c(Cl)cc(Cl)c(Cl)c1CN1CCOCC1,3.0,2.2,-6.1,-0.3,-1.9,.
Fc1ccccc1Nc1nc(-c2ccncc2)nc2ccccc12,-6.7,-2.4,-18.3,4.9,4.9,.
O=C1CC(N2CCN(c3ccc(O)cc3)CC2)C(=O)N1Cc1cccs1 (stereo not drawn),9.5,5.8,9.3,48.8*,26.7,-0.6
COC(=O)c1c(-c2cccnc2)csc1NC(=O)c1cc(C)on1,-2.6,3.5,-0.7,28.8*,-1.1,12.1
O=C(Cc1ccc(Cl)c(Cl)c1)Nc1cccc(S(=O)(=O)N2CCOCC2)c1,-9.9,6.6,-25.8,0.7,-11.0,.
Oc1cc(O)c(CN2CCOCC2)cc1CN1CCOCC1,5.8,8.1,-0.1,28.6*,-0.5,0.3
c1cc2c(cc1NC1CCCCCC1)OCO2,11.1,-1.8,33.1,34.7*,20.2,31.8*
Cc1ccc2c(c1)C(N1CCCC1=O)CC(c1ccco1)N2 (stereo not drawn),1.2,0.5,-5.1,24.8*,0.9,6.4
COc1ccc(C2CC(=O)Nc3cc(OC)c(OC)cc32)cc1Br (stereo not drawn),-3.9,-3.5,-2.2,-2.6,1.9,.
O=C(NCCCN1CCOCC1)c1ccc2c(=O)n(Cc3ccc(Cl)cc3)c(=S)[nH]c2c1,-14.5,12.2,-6.1,9.5,-31.9,.
O=C(Nc1ccnn1C1CCN(C(=O)c2ccc(F)c(Cl)c2)CC1)C1CC1,13.0,-1.4,2.2,0.6,-3.3,.
O=C(Nc1ccc(C(=O)O)cc1)/C(=C\c1ccco1)NC(=O)c1ccco1,-2.1,3.3,-0.6,46.8*,4.5,8.2
C=CS(=O)(=O)N(Cc1ccc(C)cc1)[C@@H](CO)C(=O)OC,-1.1,2.6,.,-0.3,3.9,.
CC(=O)c1ccc(NS(=O)(=O)c2ccc(C)cc2)cc1,4.0,1.4,-0.8,-0.8,0.7,.
CC(C)c1ccc(N2C(=O)CC(Sc3ncn[nH]3)C2=O)cc1 (stereo not drawn),0.1,8.2,-9.1,60.8*,-1.1,63.7*
COc1ccc(CCNC2CC(=O)N(CCc3ccccc3)C2=O)cc1 (stereo not drawn),0.7,-7.2,0.3,45.1*,-2.2,-1.5
CCOC(=O)c1c(N)sc(C(N)=O)c1C,6.6,2.4,7.6,-2.4,3.6,.
CC(C)Cc1ccc(C(C)NC(=O)Cc2ccc(S(=O)(=O)N3CCOCC3)s2)cc1 (stereo not drawn),-5.6,-4.4,-13.4,-1.2,-10.1,.
COC(=O)[C@]12C[C@H](CC(=O)N3CCSCC3)C(=O)N(Cc3ccccc3)C1=C[C@H](C(C)(C)C)O[C@@H]2C,7.3,-0.7,.,1.4,0.3,.
O=C(Nc1ccc(S(=O)(=O)Nc2nccs2)cc1)c1ccc(S(=O)(=O)N2CCOCC2)cc1,-3.3,22.2,2.2,0.0,-12.6,.
CCC(CC)c1nnc(NC(=O)COc2ccc3c(c2)OCO3)s1,3.6,2.6,-0.3,42.4*,-6.6,-0.7
S=c1nccc(-c2cccs2)[nH]1,2.7,-0.8,-0.4,49.1*,2.2,21.9*
SMILES,SIAE primary,rCAG RNA binder,HTRA1 inh,PRMT1 inh,mABHD4 FP,PRMT1 inh conf
CCc1ccccc1N1CSC2=C(C#N)C(c3cc(OC)c(OC)cc3OC)CC(=O)N2C1 (stereo not drawn),9.7,24.0,0.8,62.1*,7.9,79.4*
C[C@H]1CN(C(=O)OC(C)(C)C)CCN1c1ccc(N2CCS(=O)(=O)CC2)c(C#N)c1,3.8,3.2,.,3.0,1.7,.
CCN1C(=O)[C@H]2[C@H]3CN=C(SCC(=O)c4ccccc4)N3[C@@](CC)(C(=O)OC)[C@H]2C1=O,3.4,2.8,0.2,69.0*,1.1,44.4*
COC(=O)[C@]12C[C@H](CC(=O)NCc3cccc4ccccc34)C(=O)N(CCc3ccc(OC)c(OC)c3)C1=C[C@H](C(C)C)O[C@@H]2C1CC1,3.5,6.6,.,4.0,-1.0,.
Cc1nc2cc(C(=O)N3CCN(C(=O)OCc4ccccc4)CC3)ccc2n1C1CCCC1,-0.5,0.4,.,-7.4,-0.8,.
COc1ccccc1Cc1c(-c2ccco2)nc2cc(C)c(Br)c(C)n12,4.2,30.6,.,31.8*,10.6,24.5*
O=C(CSc1cn[nH]n1)Nc1cccc(C(=O)O)c1,3.9,2.2,3.8,71.9*,1.0,89.8*
COc1ccc(/C=N/n2c(COc3ccccc3)n[nH]c2=S)cc1OC,4.0,6.3,7.6,5.7,-4.2,.
N#Cc1ccc2sn(-c3ccccc3)c(=O)c2c1,5.0,1.5,-0.2,87.5*,10.1,98.4*
NC(=S)NN=Cc1ccc(-c2ccc(S(=O)(=O)Nc3ncccn3)cc2)o1,-7.0,29.6,6.6,31.9*,19.1,18.8
CC1Sc2ccc(C(=O)NCc3ccccn3)cc2NC1=O (stereo not drawn),10.2,2.3,3.3,33.7*,-10.8,7.7
C/C(=N/NC(=O)c1ccccn1)c1ccco1,1.2,-1.0,5.5,-0.7,1.0,.
Nc1sccc1C(=O)NCc1ccccc1,-12.9,7.7,.,33.7*,-22.1,16.2
Cc1ccccc1/C=N/N1C(=O)CSC1=S,6.8,3.7,-2.8,13.3,-0.5,.
CN(C)S(=O)(=O)N1CCc2ccc(NC(=O)c3ccc(C(F)(F)F)cc3)cc2C1,-3.1,-0.4,-17.5,-0.3,-12.4,.
O=C(Nc1ccncc1)c1cc(-c2ccccn2)nc2ccccc12,0.3,1.4,0.3,0.9,-0.1,.
Cc1ccc(NC(=O)CSc2nnc(-c3cccnc3)n2-c2ccc(C)cc2)cc1,-3.8,-1.0,-5.2,0.3,4.0,.
O=C(CSc1ccc(Cl)cc1)c1ccco1,.,.,25.5,.,.,.
C[C@H](c1ccccc1)N1C[C@@H](COCc2ccccc2)Oc2cccc(N3CCCC3)c2S1(=O)=O,0.9,10.9,.,-1.7,-6.3,.
COc1ccc(NC2CCN(C3CC(=O)N(c4ccc(F)c(Cl)c4)C3=O)CC2)cc1 (stereo not drawn),-2.2,2.5,-13.4,2.1,-17.2,.
Oc1ccc(N=Nc2n[nH]c(-c3ccccc3)n2)cc1,-4.1,0.6,3.9,0.4,-3.0,.
Cc1ccc2nc(SCC(=O)Nc3ccc4[nH]c(=O)[nH]c4c3)[nH]c2c1,2.3,6.9,1.7,3.8,11.2,.
Cc1ccnc2nc(C(=O)Nc3ccc(S(=O)(=O)N4CCCC4)cc3)nn12,-2.8,1.4,-1.2,-1.9,0.8,.
Cc1n[nH]c(C)c1S(=O)(=O)NCCc1ccccc1F,2.9,1.3,.,-1.5,2.6,.
